T cruzi intra: inhibitors of intracellular Trypanosoma cruzi. intracellular Trypanosoma cruzi in host cells, plate reader. activity score (inhibition), % at 5.01 µM. 22,000 compounds, 4.9% hits. AID 651903; in the data active = activity score above about 55%;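 note: parasites and compound incubated about four days before reading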
A1 apoptosis 2: A1 inhibition read as caspase activation; MEF A1-2A-BIM cells, caspase-Glo luminescence, 3 h; percent of clofoctol response, DMSO zero; caspase activation, % (concentration not given with the values); 24,000 tested, under 10 active; in the data active = caspase activation above about 5.9%
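Material: mouse embryonic fibroblasts co-expressing A1 and BIM (A1-2A-BIM), primed for A1 dependence / Quantity: 2500 cells/well / Buffer or medium: RPMI-1640 growth medium with 10% FBS / Doses: 50 nL compound per well, pinned / Schedule: 3 h compound exposure at 37 °C / Signal: Caspase-Glo luminescence (DEVD substrate) / Measure: Caspase-3/7 activation, seen as rise in luminescence signal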
INS-1E rescue: rescue of cytokine-induced death in INS-1E beta cells | INS-1E cytokine-induced death, ATP luminescence, 48 h; normalised: neutral wells 0, positive control 100 | AID 488910 | protection from cytokine-induced ATP loss, % at 10 µM | 20,000 compounds, 0.1% hits;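 active = mean replicate protection from cytokine-induced ATP loss at least 50% and at least 75% of replicates each reaching 50%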
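Assay system: INS-1E rat cells / Quantity: 8000 cells per well / Medium: RPMI without phenol red, 5% FBS / Probe or stimulus: three-cytokine cocktail (IFN-γ, TNF-α, IL-1β) / Dosing: one compound concentration, pin transfer / Timing: 48 h co-treatment, 10 min post-lysis read / Technique: CellTiter-Glo luminescence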
Of the large screens only hits and unclear results are named; the others gave an inactive call. This excerpt belongs to a sample that is enriched for hits.

Cc1noc(C)c1S(=O)(=O)N(C)C[C@@H]1Oc2ccc(NS(=O)(=O)c3ccc(Cl)cc3)cc2CC(=O)N([C@H](C)CO)C[C@H]1C	none (no result: T cruzi intra, INS-1E rescue)
C[C@@H]1CN([C@@H](C)CO)C(=O)Cc2cc(NS(=O)(=O)c3ccc(F)cc3)ccc2O[C@@H]1CN(C)C(=O)Nc1ccc2c(c1)OCO2	none (no result: A1 apoptosis 2)
C[C@@H]1CN([C@H](C)CO)C(=O)c2cccc(NC(=O)c3ccncc3)c2O[C@H]1CN(C)Cc1ccc2c(c1)OCO2	T cruzi intra 87
Cc1ccc(S(=O)(=O)Nc2ccc3c(c2)CC(=O)N([C@H](C)CO)C[C@@H](C)[C@H](CN(C)Cc2ccc(-c4ccccc4)cc2)O3)cc1	none
C[C@@H]1CN([C@H](C)CO)C(=O)Cc2cc(N(C)C)ccc2O[C@H]1CN(C)Cc1ccc(C(F)(F)F)cc1	T cruzi intra 64.0
C[C@@H]1CN([C@@H](C)CO)C(=O)c2cccc(NS(=O)(=O)c3ccc(Cl)cc3)c2O[C@@H]1CN(C)Cc1ccc(Oc2ccccc2)cc1	T cruzi intra 67
COc1ccc(NC(=O)Nc2ccc3c(c2)CC(=O)N([C@@H](C)CO)C[C@H](C)[C@H](CN(C)Cc2ccc(C(F)(F)F)cc2)O3)cc1	none
C[C@@H]1CN([C@H](C)CO)C(=O)Cc2cc(N(C)C)ccc2O[C@@H]1CN(C)Cc1ccc(C(F)(F)F)cc1	none
C[C@@H]1CN([C@@H](C)CO)C(=O)c2cccc(NC(=O)c3nc4ccccc4s3)c2O[C@H]1CN(C)Cc1ccc(C(=O)Nc2ccccc2N)cc1	T cruzi intra 70 (no result: A1 apoptosis 2)
C[C@H]1CN([C@@H](C)CO)C(=O)Cc2cc(NS(=O)(=O)c3ccccc3)ccc2O[C@@H]1CN(C)Cc1ccc(-c2ccccc2)cc1	T cruzi intra 75 (no result: A1 apoptosis 2)
CC(C)NC(=O)Nc1ccc2c(c1)C(=O)N([C@@H](C)CO)C[C@H](C)[C@H](CN(C)Cc1ccc(C(=O)Nc3ccccc3N)cc1)O2	T cruzi intra inconclusive (no result: A1 apoptosis 2)
COC(=O)C1=C/c2ccccc2C(C)N(Cc2ccc(OC)cc2)/C=C\1C(=O)OC (stereo unspecified)	none (no result: T cruzi intra, INS-1E rescue)
C[C@@H]1CN([C@H](C)CO)C(=O)Cc2cc(NC(=O)Nc3ccccc3)ccc2O[C@@H]1CN(C)S(=O)(=O)c1ccc(Cl)cc1	none
COc1ccc(NC(=O)N(C)C[C@H]2OCCCC[C@@H](C)Oc3ccc(NC(=O)Nc4ccc(C(F)(F)F)cc4)cc3C(=O)N([C@H](C)CO)C[C@@H]2C)cc1	T cruzi intra 57
C[C@@H]1CN([C@H](C)CO)C(=O)Cc2cc(NC(=O)C3CCCCC3)ccc2O[C@@H]1CN(C)Cc1ccc(-c2ccccc2)cc1	T cruzi intra inconclusive
C[C@@H]1CN([C@@H](C)CO)C(=O)Cc2cc(NC(=O)Nc3ccc(C(F)(F)F)cc3)ccc2O[C@@H]1CN(C)Cc1ccc(-c2ccccc2)cc1	T cruzi intra 67
C[C@H]1CN([C@@H](C)CO)C(=O)c2cccc(NC(=O)NC3CCCCC3)c2O[C@@H]1CN(C)Cc1ccc(-c2ccccc2)cc1	none
C[C@H](CO)N1C[C@H](C)[C@@H](CN(C)S(=O)(=O)c2ccc(Cl)cc2)Oc2ccc(NS(=O)(=O)c3ccc(Cl)cc3)cc2C1=O	none
C[C@H]1CN([C@@H](C)CO)C(=O)c2cccc(NC(=O)Nc3ccccc3)c2O[C@@H]1CN(C)Cc1ccc(Cl)c(Cl)c1	none
C[C@@H]1CN([C@H](C)CO)C(=O)c2cccc(NC(=O)c3ccc(-c4nccs4)cc3)c2O[C@@H]1CN(C)Cc1ccc(C(F)(F)F)cc1	none
Cc1ccc(S(=O)(=O)N(C)C[C@@H]2Oc3ccc(NS(=O)(=O)c4ccc(Cl)cc4)cc3C(=O)N([C@H](C)CO)C[C@@H]2C)cc1	none
C[C@@H]1CN([C@H](C)CO)C(=O)c2cc(N(C)C)ccc2O[C@@H]1CN(C)Cc1ccc(C(=O)Nc2ccccc2N)cc1	T cruzi intra 71, INS-1E rescue 63 (no result: A1 apoptosis 2)
C[C@H](CO)N1C[C@H](C)[C@H](CN(C)C(=O)Nc2ccc(C(F)(F)F)cc2)Oc2c(NC(=O)Nc3ccc(C(F)(F)F)cc3)cccc2C1=O	T cruzi intra 78 (no result: A1 apoptosis 2)
Cc1cc(C(=O)Nc2cccc3c2O[C@@H](CN(C)Cc2ccccc2)[C@H](C)CN([C@@H](C)CO)C3=O)n(C)n1	none (no result: A1 apoptosis 2)
C[C@@H]1CN([C@@H](C)CO)C(=O)c2cccc(NC(=O)c3ccc(-c4nccs4)cc3)c2O[C@H]1CN(C)Cc1ccc(Oc2ccccc2)cc1	T cruzi intra 62 (no result: A1 apoptosis 2)
COc1ccc(S(=O)(=O)Nc2ccc3c(c2)C(=O)N([C@H](C)CO)C[C@@H](C)[C@H](CN(C)S(=O)(=O)c2cccs2)O3)cc1	none (no result: T cruzi intra, INS-1E rescue)
C[C@@H]1CN([C@H](C)CO)C(=O)c2cccc(NC(=O)c3nc4ccccc4s3)c2O[C@@H]1CN(C)Cc1ccc(-c2ccccc2)cc1	none
C[C@H](CO)N1C[C@H](C)[C@@H](CN(C)Cc2ccccc2)Oc2c(NC(=O)c3ccncc3)cccc2C1=O	T cruzi intra 79 (no result: A1 apoptosis 2)
COc1ccc(S(=O)(=O)N(C)C[C@H]2Oc3ccc(NC(=O)Cn4cnnn4)cc3CC(=O)N([C@@H](C)CO)C[C@@H]2C)cc1	none
C[C@@H]1CN([C@@H](C)CO)C(=O)c2cccc(NC(=O)c3ccc(-c4nccs4)cc3)c2O[C@@H]1CN(C)Cc1ccc(C(F)(F)F)cc1	T cruzi intra 70
COC(=O)CCCCCCC(=O)N/N=C/c1ccc(N(C)C)cc1	none
C[C@H]1CN([C@@H](C)CO)C(=O)c2cccc(NC(=O)C3CCCCC3)c2O[C@@H]1CN(C)C(=O)NC1CCCCC1	none
Cc1noc(C)c1S(=O)(=O)N(C)C[C@H]1Oc2ccc(NC(=O)Nc3ccc(C(F)(F)F)cc3)cc2CC(=O)N([C@H](C)CO)C[C@@H]1C	none (no result: T cruzi intra, INS-1E rescue)
C[C@H](CO)N1C[C@H](C)[C@H](CN(C)Cc2ccc(Cl)c(Cl)c2)Oc2c(NC(=O)Nc3ccc(C(F)(F)F)cc3)cccc2C1=O	T cruzi intra 63
C[C@@H]1CCCCO[C@H](CN(C)C(=O)Nc2ccc(F)cc2)[C@@H](C)CN([C@H](C)CO)C(=O)c2cc(NC(=O)Nc3ccc4c(c3)OCO4)ccc2O1	none
C=CCC/C=N/NC(=O)CCCCCC(=O)O	none
C[C@@H]1CN([C@@H](C)CO)C(=O)c2cccc(NC(=O)c3ccncc3)c2O[C@H]1CN(C)Cc1ccc(-c2ccccc2)cc1	T cruzi intra 83 (no result: A1 apoptosis 2)
C[C@@H]1CN([C@H](C)CO)C(=O)Cc2cc(NC(=O)Nc3ccc(F)cc3)ccc2O[C@@H]1CN(C)S(=O)(=O)c1ccc(F)cc1	none (no result: A1 apoptosis 2)
C[C@@H]1CCCCO[C@H](CN(C)Cc2ccccc2)[C@H](C)CN([C@@H](C)CO)C(=O)c2cc(NC(=O)Nc3ccc(C(F)(F)F)cc3)ccc2O1	none (no result: T cruzi intra, INS-1E rescue)
CCOC(=O)C1=CC[C@@H](c2ccccc2)[C@@H]1C(=O)c1ccc(OC)cc1	none (no result: T cruzi intra, INS-1E rescue)
C[C@H]1CN([C@@H](C)CO)C(=O)Cc2cc(NC(=O)C3CCCCC3)ccc2O[C@@H]1CN(C)Cc1ccc(-c2ccccc2)cc1	T cruzi intra 60 (no result: A1 apoptosis 2)
